Source: ChEMBL document CHEMBL4619741, “Screening of chalcone analogs with anti-depressant, anti-inflammatory, analgesic, and COX-2-inhibiting effects” (Bioorg Med Chem Lett, 2020)
Calls of active or inactive are those of the source. The calls are words filed in the database; no cut-off is given here.

Tests used:
[1] = system: Mus musculus; test: Antiinflammatory activity against dimethylbenzene-induced ear edema mouse model assessed as inhibition of ear edema at 30 mg/kg, ip pretreated with compounds followed by dimethylbenzene challenge relative to control; type: functional
Outline: (§1)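 Intraperitoneal dosing (test agents 30 mg/kg, reference 3 mg/kg) given before topical dimethylbenzene to mouse ear. Ear inflammation was measured by weight (mg), and inhibition was expressed as percent versus control at 60 min.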

[2] = system: Mus musculus; test: Antidepressant activity in mouse assessed as immobility time at 30 mg/kg, ip by forced swimming test (reference value: 172.3 +/- 9.67 sec); type: functional
[3] = system: Mus musculus; test: Antidepressant activity in mouse assessed as reduction in duration of immobility at 30 mg/kg, ip relative to control; type: functional
[4] = system: Mus musculus; test: Antidepressant activity in mouse assessed as increase in serotonin level at 30 mg/kg, ip; type: functional, organism-based
Outline: (§2)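 Mice under stress treated intraperitoneally (30 mg/kg), alongside normal-vehicle and stress-vehicle groups; serotonin, norepinephrine and dopamine levels measured; n = 8 per group; values as mean ± SEM; significance tested against stress vehicle and normal vehicle.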

[5] = target: T1, Prostaglandin G/H synthase 1 (Ovis aries, UniProt P05979); test: Inhibition of ovine COX1 by ELISA
T1 sequence (P05979 whole entry): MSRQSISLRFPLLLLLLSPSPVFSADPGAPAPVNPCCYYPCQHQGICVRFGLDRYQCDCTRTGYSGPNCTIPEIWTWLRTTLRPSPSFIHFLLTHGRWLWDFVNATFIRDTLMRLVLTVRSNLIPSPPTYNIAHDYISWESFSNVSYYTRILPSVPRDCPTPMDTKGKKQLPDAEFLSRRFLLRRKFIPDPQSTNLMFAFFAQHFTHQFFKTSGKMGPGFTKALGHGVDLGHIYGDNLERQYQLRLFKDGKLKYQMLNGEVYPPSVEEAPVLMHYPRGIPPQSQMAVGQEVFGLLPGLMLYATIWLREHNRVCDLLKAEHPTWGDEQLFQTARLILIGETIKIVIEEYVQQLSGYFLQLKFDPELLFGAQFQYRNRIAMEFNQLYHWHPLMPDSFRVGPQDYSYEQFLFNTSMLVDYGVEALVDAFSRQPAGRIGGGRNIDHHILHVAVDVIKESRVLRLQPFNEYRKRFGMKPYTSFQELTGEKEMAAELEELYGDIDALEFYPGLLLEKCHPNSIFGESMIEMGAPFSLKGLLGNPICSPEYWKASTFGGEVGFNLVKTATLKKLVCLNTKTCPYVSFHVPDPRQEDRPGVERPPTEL
Outline: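 Ovine COX-1 inhibition followed through enzyme peroxidase activity with a colorimetric enzyme immunoassay kit; IC50 values determined; mean and SD of three measurements.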

[6] = system: Mus musculus; test: Antidepressant activity in mouse assessed as change in norepinephrine level at 30 mg/kg, ip; type: functional, organism-based; outline: as §2
[7] = system: Mus musculus; test: Antidepressant activity in mouse assessed as change in dopamine level at 30 mg/kg, ip; type: functional, organism-based; outline: as §2
[8] = system: Mus musculus; test: Antiinflammatory activity against dimethylbenzene-induced ear edema mouse model assessed as inhibition of ear edema at 3 mg/kg, ip pretreated with compounds followed by dimethylbenzene challenge relative to control; type: functional; outline: as §1
[9] = system: Mus musculus; test: Analgesic activity in mouse assessed as inhibition of acetic acid-induced writhing at 3 mg/kg, ip relative to control; type: functional
[10] = system: Mus musculus; test: Antidepressant activity in mouse assessed as increase in serotonin level at 3 mg/kg, ip; type: functional, organism-based
[11] = system: Mus musculus; test: Antidepressant activity in mouse assessed as change in norepinephrine level at 3 mg/kg, ip; type: functional, organism-based
[12] = system: Mus musculus; test: Antidepressant activity in mouse assessed as reduction in duration of immobility at 3 mg/kg, ip relative to control; type: functional
[13] = system: Mus musculus; test: Antidepressant activity in mouse assessed as change in dopamine level at 3 mg/kg, ip; type: functional, organism-based
[14] = system: Mus musculus; test: Antidepressant activity in mouse assessed as immobility time at 3 mg/kg, ip by forced swimming test (reference value: 172.3 +/- 9.67 sec); type: functional

SMILES | inhibition in vivo at 30 mg/kg [1] [%] | Time [2] [s] | inhibition in vivo at 30 mg/kg [3] [%] | other results
Cc1nc2ccccc2c(-c2ccccc2)c1C(=O)/C=C/c1ccc(Br)cc1 | 74.1 | 75.8 |  | 
Cc1nc2ccccc2c(-c2ccccc2)c1C(=O)/C=C/c1ccc([N+](=O)[O-])cc1 | 42.9 | 46.8 | 72.8 | 
Cc1nc2ccccc2c(-c2ccccc2)c1C(=O)/C=C/c1ccc(C(C)C)cc1 | 76.8 | 22.8 | 86.8 | Activity [4]: Active; IC50 [5]: 8.95 µM; Activity [6]: inactive; Activity [7]: inactive
COc1ccc2c(c1)c(CC(=O)O)c(C)n2C(=O)c1ccc(Cl)cc1 [INDOMETHACIN] |  |  |  | inhibition in vivo at 3 mg/kg [8]: 51.1%; inhibition in vivo at 3 mg/kg [9]: 78.3%
Cc1nc2ccccc2c(-c2ccccc2)c1C(=O)/C=C/c1cccc(O)c1 | 65.2 | 32.8 | 80 | 
Cc1nc2ccccc2c(-c2ccccc2)c1C(=O)/C=C/c1ccc(O)cc1 | 78.8 | 79.3 |  | 
Cc1nc2ccccc2c(-c2ccccc2)c1C(=O)/C=C/c1ccc(F)cc1 | 88.3 | 25.8 | 85 | Activity [4]: Active; IC50 [5]: 10.2 µM; Activity [6]: inactive; Activity [7]: inactive
Cc1cccc(/C=C/C(=O)c2c(C)nc3ccccc3c2-c2ccccc2)c1 | 67.1 | 57.5 |  | 
Cc1nc2ccccc2c(-c2ccccc2)c1C(=O)/C=C/c1ccc(Cl)cc1 | 85.5 | 29.3 | 83 | 
Cc1nc2ccccc2c(-c2ccccc2)c1C(=O)/C=C/c1ccccc1F | 81.2 | 49.3 |  | 
Cc1nc2ccccc2c(-c2ccccc2)c1C(=O)/C=C/c1ccccc1Br | 55 | 60.3 |  | 
Cc1nc2ccccc2c(-c2ccccc2)c1C(=O)/C=C/c1cccc(F)c1 | 69.2 | 38.3 | 77.8 | 
CNCCC(Oc1ccc(C(F)(F)F)cc1)c1ccccc1 (stereo unspecified) [FLUOXETINE] |  |  |  | Activity [10]: Active; Activity [11]: inactive; inhibition in vivo at 3 mg/kg [12]: 48.9%; Activity [13]: inactive; Time [14]: 88.1 s
Cc1nc2ccccc2c(-c2ccccc2)c1C(=O)/C=C/c1cccc(Cl)c1 | 53.6 | 48.5 |  | 
Cc1nc2ccccc2c(-c2ccccc2)c1C(=O)/C=C/c1ccc(Cl)cc1Cl | 81.3 | 31.5 | 81 | 
COc1ccccc1/C=C/C(=O)c1c(C)nc2ccccc2c1-c1ccccc1 | 62.1 | 109.3 |  | 
COc1ccc(/C=C/C(=O)c2c(C)nc3ccccc3c2-c2ccccc2)cc1 | 66.7 | 83.5 |  | 
Cc1nc2ccccc2c(-c2ccccc2)c1C(=O)/C=C/c1cccc(Br)c1 | 72.9 | 13.8 | 92 | 
Cc1nc2ccccc2c(-c2ccccc2)c1C(=O)/C=C/c1ccc(F)cc1F | 65.8 | 51.5 |  | 
Cc1nc2ccccc2c(-c2ccccc2)c1C(=O)/C=C/c1ccc(N(C)C)cc1 | 69.7 | 47.5 |  | 
Cc1nc2ccccc2c(-c2ccccc2)c1C(=O)/C=C/c1c(Cl)cccc1Cl | 46.7 | 52 |  | 
Cc1ccc(/C=C/C(=O)c2c(C)nc3ccccc3c2-c2ccccc2)cc1 | 61.3 | 63 |  | 
Cc1ccccc1/C=C/C(=O)c1c(C)nc2ccccc2c1-c1ccccc1 | 70.9 | 86.3 |  | 
COc1cccc(/C=C/C(=O)c2c(C)nc3ccccc3c2-c2ccccc2)c1 | 74.6 | 48.5 |  | 
Cc1nc2ccccc2c(-c2ccccc2)c1C(=O)/C=C/c1ccccc1Cl | 73.2 | 136.3 |  | 
COc1ccc(/C=C/C(=O)c2c(C)nc3ccccc3c2-c2ccccc2)cc1O | 65.5 | 52.3 |  | 
